For 14 compounds, Concentration results are on record in ChEMBL document CHEMBL1124611, “Synthesis and antitubercular activity of N-(2-naphthyl)glycine hydrazide analogues” (J Med Chem, 1989).

Common to all, as to type: functional, organism-based
Assay [1] relates to Mycobacterium tuberculosis. In words: Ability to inhibit 100%growth against Mycobacterium tuberculosis H37Rv in Youman's medium with 10% bovine serum. A digest of the protocol: (§1)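 H37Rv from a 14-day Youman's culture was inoculated as a loopful floated on Youman's medium with 10% (v/v) freshly prepared bovine serum. The medium held a range of compound concentrations. Controls held medium or ethylene glycol. Tubes were sealed and held at 37 °C. Growth was compared with controls and scored at 21 days.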

Assay [2] deals with Mycobacterium tuberculosis. In words: Ability to inhibit 100%growth against Mycobacterium tuberculosis H37Rv in Youman's medium. A digest of the protocol: (§2)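 M. tuberculosis H37Rv was kept on Petrik's solid medium. A 3-mm loopful of a 14-day culture grown in Youman's medium was floated on 5.0 mL of Youman's (nonprotein) medium holding a range of compound concentrations diluted from stocks. Controls held medium or ethylene glycol. Tubes were sealed with paraffin and held at 37 °C. Growth was compared with controls weekly and scored at 21 days, in triplicate.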

In assay [3] the test system is Mycobacterium tuberculosis. Put plainly: Ability to inhibit partial growth (50+/-10%) against Mycobacterium tuberculosis H37Rv in Youman's medium with 10% bovine serum. The procedure, abridged: as §1
Assay [4] concerns Mycobacterium tuberculosis. In words: Ability to inhibit partial growth (50+/-10%) against Mycobacterium tuberculosis H37Rv in Youman's medium. The procedure, abridged: as §2
The subject of assay [5] is Mycobacterium tuberculosis. Put plainly: Ability to inhibit 100% growth against Mycobacterium tuberculosis strain no :14029. A digest of the protocol:
(§3)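 Clinical isolates (INH-resistant nos. 22443 and 312; streptomycin-resistant no. 14029) were kept on Lowenstein-Jensen or Petrik's medium, then moved to Youman's medium. 14-day cultures were inoculated into tubes holding a range of compound concentrations in Youman's medium. Controls held medium, ethylene glycol, INH and streptomycin. Tubes were sealed with paraffin and held at 37 °C for 4 weeks. Growth was compared with controls weekly and scored at 28 days, in triplicate.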

For assay [6], the system named is Mycobacterium tuberculosis. In words: Ability to inhibit partial growth (50+/-10%) against Mycobacterium tuberculosis strain no: 14029 in Youman's medium. The procedure, abridged: as §3
Assay [7] concerns Mycobacterium tuberculosis. Put plainly: Ability to inhibit 100%growth against Mycobacterium tuberculosis strain no: 22443 in Youman's medium. The procedure, abridged:
as §3

For assay [8], the system named is Mycobacterium tuberculosis. Put plainly: Ability to inhibit partial growth (50+/-10%) against Mycobacterium tuberculosis strain no: 22443 in Youman's medium. A digest of the protocol: as §3
The subject of assay [9] is Mycobacterium tuberculosis. Put plainly: Ability to inhibit 100%growth against Mycobacterium tuberculosis strain no: 312 in Youman's medium. The procedure, abridged:
as §3

The subject of assay [10] is Mycobacterium tuberculosis. Put plainly: Ability to inhibit partial growth (50+/-10%) against Mycobacterium tuberculosis strain no: 312 in Youman's medium. The procedure, abridged:
as §3

Turning to `CN(CC(=O)NN)c1ccc2ccccc2c1`, the Concentration in assay [1] was determined as 50 µg/mL; in assay [2] it was 10 µg/mL; in assay [3] it was 10 µg/mL; in assay [4] it was 2 µg/mL.

On to `COc1ccc2cc(NCC(=O)NN)ccc2c1`, for which the Concentration in [1] amounted to 50 µg/mL; in assay [2], 10 µg/mL; in assay [3], 10 µg/mL; in assay [4], 5 µg/mL.

On to `CC(CC(=O)NN)Nc1ccc2ccccc2c1` (stereo unspecified), for which the Concentration in assay [1] amounted to 100 µg/mL; in [2], 10 µg/mL; in assay [3], 50 µg/mL; in [4], 5 µg/mL.

In the case of `O=C(CNc1ccc2ccccc2c1)N/N=C/c1ccncc1`, the Concentration in assay [1] is 100 µg/mL; in [2], 1 µg/mL; in [3], 10 µg/mL; in [4] it was 0.5 µg/mL.

With `COc1ccc2cc(NC(C)C(=O)NN)ccc2c1` (stereo unspecified), the Concentration in assay [1] is 100 µg/mL; in [2] it was 50 µg/mL; in assay [3], 50 µg/mL; in [4], 10 µg/mL.

In the case of `CN[C@@H]1[C@H](O[C@H]2[C@H](O[C@H]3[C@H](O)[C@@H](O)[C@H](N=C(N)N)[C@@H](O)[C@@H]3N=C(N)N)O[C@@H](C)[C@]2(O)C=O)O[C@@H](CO)[C@H](O)[C@H]1O`, the Concentration is 2500 µg/mL in assay [5] and 1000 µg/mL in assay [6].

Regarding `CC(Nc1ccc2ccccc2c1)C(=O)NN` (stereo unspecified), the Concentration was 50 µg/mL in [1], 1 µg/mL in [2], 10 µg/mL in [3] and 0.5 µg/mL in [4].

On to `NNC(=O)c1ccncc1`, for which the Concentration in assay [7] was determined as 150 µg/mL; in assay [8], 100 µg/mL; in [9] it was 100 µg/mL; in assay [1], 1 µg/mL; in [2] it was 1 µg/mL; in assay [3] it was 0.5 µg/mL. Besides, the Concentration in assay [10] worked out at 50 µg/mL; in assay [4] it was 0.1 µg/mL.

Consider `CN(CC(=O)N/N=C/c1ccncc1)c1ccc2ccccc2c1`, for which the Concentration in assay [1] turned out to be 100 µg/mL; in assay [2] it was 10 µg/mL; in assay [3], 10 µg/mL; in assay [4], 1 µg/mL.

Regarding `CC(CC(=O)NN)Nc1ccc2ncccc2c1` (stereo unspecified), the Concentration in assay [1] came to 150 µg/mL; in assay [2], 100 µg/mL; in assay [3], 100 µg/mL; in assay [4], 50 µg/mL.

Consider `O=C(O)CNc1ccc2ccccc2c1`, for which the Concentration in [2] is 1000 µg/mL; in assay [4] it was 100 µg/mL.

For `NNC(=O)CNc1ccc2ncccc2c1`, the Concentration in assay [1] was 100 µg/mL; in assay [2], 100 µg/mL; in assay [3], 50 µg/mL; in assay [4], 25 µg/mL.

On to `NNC(=O)CNc1ccc2ccccc2c1`, for which the Concentration amounted to 50 µg/mL in [1], 1 µg/mL in assay [2], 10 µg/mL in assay [3] and 0.5 µg/mL in assay [4].

As to `O=C(O)CNc1ccc2ncccc2c1`, the Concentration in assay [1] came out at 100 µg/mL; in assay [2], 100 µg/mL; in [3], 50 µg/mL; in assay [4], 10 µg/mL.
